The values that follow come from ChEMBL document CHEMBL1156201, “2-MeS-beta,gamma-CCl2-ATP is a potent agent for reducing intraocular pressure” (J Med Chem, 2010).

One series deals with Serum. Kind of series: Half life in human serum. It counts as ADME, cell-free. The method in brief:
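Serum came from healthy volunteers' blood, held 12 h at 4 °C, centrifuged and stored at −80 °C. Nucleotide (4.5 μL of 40 mM stock) was incubated with 180 μL serum plus 540 μL RPMI-1640 at 37 °C for up to 24 h, sampled at 0.5–12 h intervals. Samples were heat-stopped at 80 °C, cleaned up by extraction and anion-exchange, then analysed by HPLC. Hydrolysis rate came from peak-area change over time.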

Series [1] can be described thus: Association constant pKa of the compound. It counts as physicochemical.
Another series has as its target P2Y purinoceptor 1 (Meleagris gallopavo, UniProt P49652). Description: Agonist activity at turkey P2Y1 receptor expressed in human […] receptor assessed as induction of intracellular calcium mobilization. It is filed as functional, cell-based.
Series [2] can be described thus: Chemical stability assessed as enzymatic stability at 100 uM after 20 mins in presence of human NTPDase1. It is filed as physicochemical. The method in brief: (§1)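 Crude extracts of COS-7 cells transiently transfected with the NTPDase. Extract preincubated 3 min at 37 °C in Tris-Ringer buffer, pH 7.4. Substrate added at 100 μM final; reaction stopped at 20 min with malachite green. Released Pi read at 630 nm. Activity of untransfected-cell extract subtracted.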

A short description of series [3]: Chemical stability assessed as enzymatic stability at 100 uM after 20 mins in presence of human NTPDase2. It is filed as physicochemical. The method in brief: as §1
Series [4] in a line: Chemical stability assessed as enzymatic stability at 100 uM after 20 mins in presence of human NTPDase3. It counts as physicochemical. The method, boiled down:
as §1

Series [5] is described as follows: Chemical stability assessed as enzymatic stability at 100 uM after 20 mins in presence of human NTPDase8. It counts as physicochemical. The method, boiled down:
as §1

Series [6] can be described thus: Chemical stability assessed as enzymatic stability at 100 uM after 20 mins in presence of human NPP1. It is filed as physicochemical. The method in brief: (§2)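 Human NPP1 or NPP3 extract was preincubated 3 min at 37 °C in 1 mM CaCl2, 140 mM NaCl, 5 mM KCl, 50 mM Tris pH 8.5. Nucleotide was added at 100 μM final. After 20 min the reaction was quenched into ice-cold 1 M perchloric acid and neutralised with KOH. Degradation was read by reverse-phase HPLC (TBA/EDTA/phosphate, pH 7.0).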

A short description of series [7]: Chemical stability assessed as enzymatic stability at 100 uM after 20 mins in presence of human NPP3. It is filed as physicochemical. The method, boiled down: as §2
Series [8] is filed under the species Oryctolagus cuniculus. Kind of series: Antihypertensive activity in New Zealand rabbit assessed as reduction in intraocular pressure at 100 uM after 8 hrs relative to control. It counts as functional. The method, boiled down: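 Male New Zealand white rabbits (2.5 ± 0.5 kg). 100 μM, 10 μL applied unilaterally to the cornea; contralateral eye got the same volume of saline (0.9% NaCl). IOP read by rebound tonometer without anesthetic, twice before dosing, then followed up to 8 h. Blinded design. Mean ± SEM of 8–10 independent experiments.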

For series [9], the species on record is Oryctolagus cuniculus. Description: Antihypertensive activity in New Zealand rabbit assessed as reduction in intraocular pressure at 1 nM to 100 uM after 8 hrs relative to control. It is filed as functional, Eye. The method, boiled down: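 Male New Zealand white rabbits (2.5 ± 0.5 kg). 10 μL of 1 nM–100 μM solution instilled unilaterally on the cornea; contralateral eye got saline (0.9% NaCl, vehicle). IOP read by rebound tonometer without anesthetic, twice before dosing. Maximal response at each dose was plotted against concentration and fitted for pD2; EC50 taken as antilog of −pD2. One dose per animal per day, washout ≥2 days. Experimenter blinded.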

The nature of series [10]: Chemical stability assessed as half life of hydrolysis at pH 1.4. It is filed as physicochemical. The note with it: buffer. The method in brief: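 Analogue (1.5 mg) in 0.2 M HCl/KCl buffer (0.8 mL), adjusted to pH 1.4, held at 37 °C for 1–31 days. Sampled at 1–24 h intervals and analysed by reverse-phase HPLC. Half-life derived from peak integration over time.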

Each structure is given as a SMILES string. Active and inactive are the calls of the source. The rule behind the calls is not given here.

Chain of P2Y purinoceptor 1 (P49652 whole entry): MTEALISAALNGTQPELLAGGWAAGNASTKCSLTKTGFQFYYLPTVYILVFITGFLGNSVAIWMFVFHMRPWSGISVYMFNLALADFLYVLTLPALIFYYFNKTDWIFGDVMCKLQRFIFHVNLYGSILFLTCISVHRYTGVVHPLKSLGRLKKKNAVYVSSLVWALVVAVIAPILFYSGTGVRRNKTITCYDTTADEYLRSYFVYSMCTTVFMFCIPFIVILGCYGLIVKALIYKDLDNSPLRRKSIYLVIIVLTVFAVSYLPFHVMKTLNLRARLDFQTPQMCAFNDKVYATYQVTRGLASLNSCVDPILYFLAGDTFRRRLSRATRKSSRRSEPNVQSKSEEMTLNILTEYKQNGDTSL

Consider `CSc1nc(N)c2ncn([C@@H]3O[C@H](COP(=O)(O)OP(=O)(O)C(F)(F)P(=O)(O)O)[C@@H](O)[C@H]3O)c2n1`, for which the t1/2 with Serum is 12.4 h. Besides, the pKa in series [1] worked out at 7. In addition, the EC50 on P2Y purinoceptor 1 (read-out: EC50) turned out to be 760 nM. Further, the Activity in series [2] is on record as 2.6%; in series [3], 1.1%; in [4], 2.6%; in [5], 5.2%; in series [6], 6.2%; in series [7], 0.5%. Also, the outcome in the series filed under Oryctolagus cuniculus [8] (Eye) was inactive.

On to `CSc1nc(N)c2ncn([C@@H]3O[C@H](COP(=O)(O)OP(=O)(O)C(Cl)(Cl)P(=O)(O)O)[C@@H](O)[C@H]3O)c2n1`, for which, in series [1], the pKa was 7. Further, the EC50 at P2Y purinoceptor 1 (read-out: EC50) amounted to 9540 nM. The Activity in [2] was 0.5%; in series [3], 0.5%; in series [6] it was 5.8%; in series [7], 1.9%; in the series filed under Oryctolagus cuniculus [8], 32%.

`CSc1nc(N)c2ncn([C@@H]3O[C@H](COP(=O)(O)C(Cl)(Cl)P(=O)(O)O)[C@@H](O)[C@H]3O)c2n1` displayed a pKa in series [1] of 7. Also, the EC50 on P2Y purinoceptor 1 (read-out: EC50) turned out to be 3100 nM. For the same compound, the Activity is reported as 1.7% in series [3], 3.3% in series [6] and 1.8% in series [7]. Further, the outcome in the series listed under Oryctolagus cuniculus [8] (Eye) was Active. Further, the pD2 in the series filed under Oryctolagus cuniculus [9] is recorded as 4.5.

Compound `CSc1nc(N)c2ncn([C@@H]3O[C@H](COP(=O)(O)C(F)(F)P(=O)(O)O)[C@@H](O)[C@H]3O)c2n1` came in with a pKa in [1] of 7. In addition, the EC50 at P2Y purinoceptor 1 (read-out: EC50) came to 980 nM. The Activity stood at 1.3% in [2], 2.4% in [3], 0.1% in [5] and 3.9% in series [6]. For the same compound, in the series listed under Oryctolagus cuniculus [8] (Eye), the outcome was Active. Also, in the series filed under Oryctolagus cuniculus [9], the pD2 came out at 5.1.

As to `BP(=O)(OC[C@H]1O[C@@H](n2cnc3c(N)ncnc32)[C@H](O)[C@@H]1O)OP(=O)(O)CP(=O)(O)O` (stereo not given in full), in series [1], the pKa came out at 8.4. For the same compound, the half-life in [10] is 1140 min.

`BP(=O)(OC[C@H]1O[C@@H](n2cnc3c(N)nc(SC)nc32)[C@H](O)[C@@H]1O)OP(=O)(O)CP(=O)(O)O` (stereo not given in full): in [1], the pKa was 8.4. For the same compound, in [10], the half-life is 870 min.

In the case of `CSc1nc(N)c2ncn([C@@H]3O[C@H](COP(=O)(O)OP(=O)(O)CP(=O)(O)O)[C@@H](O)[C@H]3O)c2n1`, the t1/2 in series [10] turned out to be 65 h. Further, in the series listed under Oryctolagus cuniculus [8], the Activity is 32%. Moreover, the pD2 in the series filed under Oryctolagus cuniculus [9] is recorded as 4.5.

As to `BP(=O)(OC[C@H]1O[C@@H](n2cnc3c(N)nc(SC)nc32)[C@H](O)[C@@H]1O)OP(=O)(O)C(F)(F)P(=O)(O)O` (stereo in doubt; 10A), the pKa in [1] turned out to be 7. In addition, on P2Y purinoceptor 1, the EC50 entry is listed as “Not Active”. Besides, the Activity in series [2] was 1%; in series [3], 1.8%; in series [4] it was 4.4%; in series [5], 1.7%; in series [6], 4%; in series [7], 10%.

Consider `BP(=O)(OC[C@H]1O[C@@H](n2cnc3c(N)nc(SC)nc32)[C@H](O)[C@@H]1O)OP(=O)(O)C(F)(F)P(=O)(O)O` (stereo in doubt; 10B), for which, at P2Y purinoceptor 1 (read-out: EC50), the EC50 is 2130 nM. In addition, the Activity is reported as 0.4% in [2], 0.9% in [3], 3.4% in series [6] and 3.2% in series [7].

Consider `BP(=O)(OC[C@H]1O[C@@H](n2cnc3c(N)ncnc32)[C@H](O)[C@@H]1O)OP(=O)(O)C(Cl)(Cl)P(=O)(O)O` (stereo in doubt; 11A) [listing 1 of 2 here], for which the pKa in series [1] worked out at 7. Besides, the EC50 result at P2Y purinoceptor 1 is on record as “Not Active”. The Activity came to 5.5% in series [2]; 1.3% in series [3]; 2.6% in [4]; 4.4% in series [5]; 5.3% in series [6].

On to `BP(=O)(OC[C@H]1O[C@@H](n2cnc3c(N)ncnc32)[C@H](O)[C@@H]1O)OP(=O)(O)C(Cl)(Cl)P(=O)(O)O` (stereo in doubt; 11A) [listing 2 of 2 here], for which the outcome in the series listed under Oryctolagus cuniculus [8] (Eye) was inactive.

For the compound `BP(=O)(OC[C@H]1O[C@@H](n2cnc3c(N)ncnc32)[C@H](O)[C@@H]1O)OP(=O)(O)C(Cl)(Cl)P(=O)(O)O` (stereo in doubt; 11B) [listing 1 of 2 here], the EC50 result on P2Y purinoceptor 1 is recorded as “Not Active”. The Activity is 3.2% in series [2]; 1.4% in [3]; 3.1% in series [4]; 4% in [5]; 3.3% in series [6].

Take `BP(=O)(OC[C@H]1O[C@@H](n2cnc3c(N)ncnc32)[C@H](O)[C@@H]1O)OP(=O)(O)C(Cl)(Cl)P(=O)(O)O` (stereo in doubt; 11B) [listing 2 of 2 here]: the result in the series listed under Oryctolagus cuniculus [8] (Eye) was Active.

Compound `BP(=O)(OC[C@H]1O[C@@H](n2cnc3c(N)nc(SC)nc32)[C@H](O)[C@@H]1O)OP(=O)(O)C(Cl)(Cl)P(=O)(O)O` (stereo in doubt; 12A) [listing 1 of 2 here] displayed a pKa in series [1] of 7. For the same compound, the EC50 on P2Y purinoceptor 1 (read-out: EC50) is 570 nM. For the same compound, the Activity in series [2] is reported as 0.7%; in series [3], 1.5%; in series [4], 0.3%; in series [6], 0.7%; in series [7], 5%.

With `BP(=O)(OC[C@H]1O[C@@H](n2cnc3c(N)nc(SC)nc32)[C@H](O)[C@@H]1O)OP(=O)(O)C(Cl)(Cl)P(=O)(O)O` (stereo in doubt; 12A) [listing 2 of 2 here], in the series listed under Oryctolagus cuniculus [8] (Eye), the outcome was Active.

As for `BP(=O)(OC[C@H]1O[C@@H](n2cnc3c(N)nc(SC)nc32)[C@H](O)[C@@H]1O)OP(=O)(O)C(Cl)(Cl)P(=O)(O)O` (stereo in doubt; 12B) [listing 1 of 2 here], the EC50 at P2Y purinoceptor 1 (read-out: EC50) was 1200 nM. For the same compound, the Activity is on record as 1.8% in series [5] and 4% in series [6].

Consider `BP(=O)(OC[C@H]1O[C@@H](n2cnc3c(N)nc(SC)nc32)[C@H](O)[C@@H]1O)OP(=O)(O)C(Cl)(Cl)P(=O)(O)O` (stereo in doubt; 12B) [listing 2 of 2 here], for which the outcome in the series filed under Oryctolagus cuniculus [8] (Eye) was Active.

On to `Nc1ncnc2c1ncn2[C@@H]1O[C@H](COP(=O)(O)OP(=O)(O)OP(=O)(O)O)[C@@H](O)[C@H]1O` [ADENOSINE TRIPHOSPHATE], for which the t1/2 in the series on Serum was 4.9 h.
